{"source": "ChEMBL document CHEMBL1144138", "about": "“Cytotoxic terpenoids from the Formosan soft coral Nephthea brassica” (1999)", "type_in_all_cases": "functional", "key": {"A549": {"test_system": "A549", "assay": "Cytotoxicity against human A549 cells after 6 days by MTT assay", "conditions": "A549, 144 h, read-out: ED50 (the source's name)", "in_short": "(§1)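 Cells were adapted to RPMI 1640 with 10% FCS and 1 mM […], then grown at 37 °C in 5% CO2. Seeding per well was 750 for A549, 750 for HT-29, 2000 for KB and 1500 for P-388. Three to eight concentrations spanning an 8- to 128-fold range were tested. After exposure, 1 mg/mL MTT was added for 4 h at 37 °C, formazan was dissolved in DMSO, and A540 was read. ED50 is the concentration giving 50% absorbance reduction versus untreated cells.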"}, "HT-29": {"test_system": "HT-29", "assay": "Cytotoxicity against human HT-29 cells after 6 days by MTT assay", "conditions": "HT-29, 144 h, read-out: ED50 (the source's name)", "in_short": "as §1"}, "KB": {"test_system": "KB", "assay": "Cytotoxicity against human KB cells after 3 days by MTT assay", "conditions": "72 h, read-out: ED50 (the source's name)", "in_short": "as §1"}, "P388": {"test_system": "P388", "assay": "Cytotoxicity against mouse P388 cells after 3 days by MTT assay", "conditions": "P388, 72 h, read-out: ED50 (the source's name)", "in_short": "as §1"}}, "data": [{"molecule": "C=C[C@]1(C)CC[C@H](C(=C)C)C[C@@H]1C(=C)C", "values": [{"measurement": "EC50", "setting": "A549", "value": "> 50", "unit": "µg/mL"}, {"measurement": "EC50", "setting": "HT-29", "value": "> 50", "unit": "µg/mL"}, {"measurement": "EC50", "setting": "KB", "value": "> 50", "unit": "µg/mL"}, {"measurement": "EC50", "setting": "P388", "value": 0.92, "unit": "µg/mL"}]}, {"molecule": "C=C(C)C1CC[C@@]2(C)CCC[C@@](C)(OC(C)=O)[C@@H]2C1", "note": "(stereo partly specified)", "values": [{"measurement": "EC50", "setting": "A549", "value": 0.12, "unit": "µg/mL"}, {"measurement": "EC50", "setting": "HT-29", "value": "> 50", "unit": "µg/mL"}, {"measurement": "EC50", "setting": "KB", "value": "> 50", "unit": "µg/mL"}, {"measurement": "EC50", "setting": "P388", "value": 2.44, "unit": "µg/mL"}]}, {"molecule": "C=C(C)C1CC[C@@]2(C)CCC[C@@](C)(O)[C@@H]2C1", "note": "(stereo partly specified)", "values": [{"measurement": "EC50", "setting": "A549", "value": "> 50", "unit": "µg/mL"}, {"measurement": "EC50", "setting": "HT-29", "value": "> 50", "unit": "µg/mL"}, {"measurement": "EC50", "setting": "KB", "value": "> 50", "unit": "µg/mL"}, {"measurement": "EC50", "setting": "P388", "value": 3.86, "unit": "µg/mL"}]}, {"molecule": "C/C1=C\\CC/C(C)=C/[C@H](O)C(C(C)(C)O)CC/C(C)=C/CC1", "note": "(stereo partly specified)", "values": [{"measurement": "EC50", "setting": "A549", "value": 0.71, "unit": "µg/mL"}, {"measurement": "EC50", "setting": "HT-29", "value": 1.02, "unit": "µg/mL"}, {"measurement": "EC50", "setting": "KB", "value": 0.23, "unit": "µg/mL"}, {"measurement": "EC50", "setting": "P388", "value": 1.8, "unit": "µg/mL"}]}, {"molecule": "CC(=O)OC(C)(C)C1CC/C(C)=C/CC/C(C)=C/CCC2=C[C@@H]1OC2=O", "note": "(stereo partly specified) [BRASSICOLIDE ACETATE]", "values": [{"measurement": "EC50", "setting": "A549", "value": 3.03, "unit": "µg/mL"}, {"measurement": "EC50", "setting": "HT-29", "value": 0.81, "unit": "µg/mL"}, {"measurement": "EC50", "setting": "KB", "value": 0.72, "unit": "µg/mL"}, {"measurement": "EC50", "setting": "P388", "value": 1.2, "unit": "µg/mL"}]}, {"molecule": "C/C1=C\\CCC2=C[C@H](OC2=O)C(C(C)(C)O)CC/C(C)=C/CC1", "note": "(stereo partly specified) [BRASSICOLIDE]", "values": [{"measurement": "EC50", "setting": "A549", "value": "> 50", "unit": "µg/mL"}, {"measurement": "EC50", "setting": "HT-29", "value": 5.81, "unit": "µg/mL"}, {"measurement": "EC50", "setting": "KB", "value": 2.4, "unit": "µg/mL"}, {"measurement": "EC50", "setting": "P388", "value": 2.44, "unit": "µg/mL"}]}, {"molecule": "C=C(C)[C@H]1C/C=C(\\C)CC/C=C(\\C)CC/C=C(\\C)CC1", "note": "[CEMBRENE_A]", "values": [{"measurement": "EC50", "setting": "A549", "value": 1.11, "unit": "µg/mL"}, {"measurement": "EC50", "setting": "HT-29", "value": 3.42, "unit": "µg/mL"}, {"measurement": "EC50", "setting": "KB", "value": 3.73, "unit": "µg/mL"}, {"measurement": "EC50", "setting": "P388", "value": 1.1, "unit": "µg/mL"}]}, {"molecule": "C=C(C)[C@@H]1CC/C(C)=C/CC/C(C)=C/CC[C@]2(C)O[C@H]2C1", "note": "[EPOXYCEMBRENE A]", "values": [{"measurement": "EC50", "setting": "A549", "value": 3.61, "unit": "µg/mL"}, {"measurement": "EC50", "setting": "HT-29", "value": 2.72, "unit": "µg/mL"}, {"measurement": "EC50", "setting": "KB", "value": 3.41, "unit": "µg/mL"}, {"measurement": "EC50", "setting": "P388", "value": 0.4, "unit": "µg/mL"}]}, {"molecule": "C/C1=C\\CC/C(C)=C/CC(C(C)(C)O)CC/C(C)=C/CC1", "note": "(stereo unspecified) [NEPHTHENOL]", "values": [{"measurement": "EC50", "setting": "A549", "value": 2.72, "unit": "µg/mL"}, {"measurement": "EC50", "setting": "HT-29", "value": 3.01, "unit": "µg/mL"}, {"measurement": "EC50", "setting": "KB", "value": 1.81, "unit": "µg/mL"}, {"measurement": "EC50", "setting": "P388", "value": 0.42, "unit": "µg/mL"}]}]}
